Data on 4 compounds can be found in publication PMC2761715 (Molecular cancer therapeutics, 2009).

Holding throughout (assay type): cell-based
Experiment [1] relates to 8226 cells. The experiment in a line: Cell death analysis, annexin V, FACS. Particulars: addition of 3-MA, supplemental data S5.
Experiment [2] relates to H929 cells. The experiment in a line: Mitochondrial membrane potential. The settings on record: H929, NAC 10 mM 30 min, then HYD1 50 µg/ml 4 hrs; Figure 5C. Put shortly:
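H929 cells (4 × 10^5 cells/ml) pretreated 30 min with 10 mM NAC, then test compound 50 µg/ml for a further 4 h. Cells stained 15 min with 15 nM DiOC6, PBS-washed and resuspended, then loss of Δψm measured by flow cytometry; n=9.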

In experiment [3] the test system is LC3. The experiment can be described thus: LC3-I to LC3-II conversion, western blot. The procedure, abridged:
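H929 or 8226 cells exposed 4 h to test peptide or scrambled peptide (50 µg/ml H929; 100 µg/ml 8226) or 100 uM tunicamycin; NAC arm: H929 at 4 × 10^5 cells/ml, 10 mM NAC 30 min then 50 µg/ml for 4 h. Lysed on ice in NP-40/Tris pH 7.6 buffer with protease/phosphatase inhibitors; 10 µg protein, 8% SDS-PAGE, PVDF blot for LC3-I/II.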
In general terms: In western blotting, separated proteins are transferred to a membrane and probed.

Experiment [4] relates to H929 cells. The experiment in a line: Reactive oxygen species. Particulars: NAC 10 mM; supplementary data S7.
The test system of experiment [5] is H929 cells. The experiment in a line: Neutral comet assay. Particulars: H929, 6 hours, 50 ug/ml HYD1 or HYDS or 50 ng/ml TRAIL, n=150; Figure 3D. Put shortly:
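Neutral comet assay on H929 cells given 50 µg/ml test peptide, scrambled peptide, or 50 ng/ml TRAIL (positive control) for 6 h. 5,000 cells pelleted, taken up in PBS agar, layered onto frosted slides and run under neutral conditions. Comet moments measured from 50 images per treatment by CCD camera; n=150.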

On to `Cn1cnc(N)c2ncnc1-2` [3-MA, 3-Methyladenine], for which the “sensitization to HYD1 induced cell death” value in experiment [1] is on record as “sensitized 8226 cells to HYD1 induced cell death”.
As for `CC(=O)N[C@@H](CS)C(=O)O` [NAC, N-acetyl-L-cysteine], the “reversal of HYD1-induced loss in Δψm by NAC” value in experiment [2] is reported as “not reversed by pretreatment with NAC”. The “reversal of HYD1-induced increase in LC3-II by NAC” value in experiment [3] (H929, NAC 10 mM 30 min, then HYD1 50 µg/ml 4 hrs, Figure 5D) was “completely reversed”. Moreover, the “inhibition of ROS production by NAC” value in experiment [4] is recorded as “effective in inhibiting the production of ROS”.
On to TRAIL, for which, in experiment [5], the “comet moments (double stranded DNA breaks)” value was “significant increase in comet moments”.
With Tunicamycin, in experiment [3] (4 hour treatment, 50 µg/ml HYD1 for H929, 100 ug/ml for 8226, 100 uM tunicamycin), the “conversion of LC3-I to LC3-II” value is “increased conversion of LC3-I to LC3-II”.
